Source: ChEMBL document CHEMBL1795311, “Synthesis, antiproliferative activity, and mechanism of action of a series of 2-{[(2E)-3-phenylprop-2-enoyl]amino}benzamides” (Eur J Med Chem, 2011)

Legend:
K562 [1] = test: Antiproliferative activity against human K562 cells at 10 uM after 48 hrs by trypan blue assay; assay type: functional; conditions: K562, 48 h, read-out: GI
K562 [2] = test: Growth inhibition of human K562 cells after 48 hrs by trypan blue assay; assay type: functional, cell-based; conditions: K562, 48 h
CCRF-CEM = test: Growth inhibition of human CCRF-CEM cells after 48 hrs by SRB assay; assay type: functional
How it was run: (§1)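 NCI DTP panel cells grown in RPMI 1640 with 5% FBS and 2 mM L-glutamine, preincubated 24 h, then given five concentrations (10-fold or ½-log dilutions from DMSO stock) for 48 h at 37 °C. Cells fixed with TCA, stained with SRB, absorbance read at 515 nm, with time-zero plates as reference.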

K562 [3] = test: Growth inhibition of human K562 cells after 48 hrs by SRB assay; assay type: functional; conditions: K562, 48 h; how it was run: as §1
MOLT-4 = test: Growth inhibition of human MOLT4 cells after 48 hrs by SRB assay; assay type: functional; conditions: MOLT-4, 48 h; how it was run: as §1
RPMI-8226 = test: Growth inhibition of human RPMI8226 cells after 48 hrs by SRB assay; assay type: functional; conditions: RPMI-8226, 48 h; how it was run: as §1
A549 = test: Growth inhibition of human A549 cells after 48 hrs by SRB assay; assay type: functional; conditions: A549, 48 h; how it was run: as §1
EKVX = test: Growth inhibition of human EKVX cells after 48 hrs by SRB assay; assay type: functional; how it was run: as §1
HOP-62 = test: Growth inhibition of human HOP62 cells after 48 hrs by SRB assay; assay type: functional; conditions: HOP-62, 48 h; how it was run: as §1
HOP-92 = test: Growth inhibition of human HOP92 cells after 48 hrs by SRB assay; assay type: functional; conditions: HOP-92, 48 h; how it was run: as §1
NCI-H226 = test: Growth inhibition of human NCI-H226 cells after 48 hrs by SRB assay; assay type: functional; conditions: NCI-H226, 48 h; how it was run: as §1
NCI-H23 = test: Growth inhibition of human NCI-H23 cells after 48 hrs by SRB assay; assay type: functional; conditions: NCI-H23, 48 h; how it was run: as §1
NCI-H460 = test: Growth inhibition of human NCI-H460 cells after 48 hrs by SRB assay; assay type: functional; conditions: NCI-H460, 48 h; how it was run: as §1
NCI-H522 = test: Growth inhibition of human NCI-H522 cells after 48 hrs by SRB assay; assay type: functional; conditions: NCI-H522, 48 h; how it was run: as §1
COLO 205 = test: Growth inhibition of human COLO205 cells after 48 hrs by SRB assay; assay type: functional; conditions: COLO 205, 48 h; how it was run: as §1
HCT-15 = test: Growth inhibition of human HCT15 cells after 48 hrs by SRB assay; assay type: functional; conditions: HCT-15, 48 h; how it was run: as §1
HT-29 = test: Growth inhibition of human HT-29 cells after 48 hrs by SRB assay; assay type: functional; conditions: HT-29, 48 h; how it was run: as §1
KM12 = test: Growth inhibition of human KM12 cells after 48 hrs by SRB assay; assay type: functional; conditions: KM12, 48 h; how it was run: as §1
SW-620 = test: Growth inhibition of human SW620 cells after 48 hrs by SRB assay; assay type: functional; conditions: SW-620, 48 h
How it was run: (§2)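 Run by the NCI Developmental Therapeutics Program: cells in RPMI 1640 with 5% FBS and 2 mM L-glutamine, plated at 5000–40,000 cells/well and grown 24 h before dosing. Drug (DMSO stock) given at five concentrations for 48 h at 37 °C, 5% CO2. Adherent cells fixed with cold TCA, stained with 0.4% SRB and read at 515 nm. GI50, TGI and LC50 taken from the time-zero, control and treated absorbances.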

SF-268 = test: Growth inhibition of human SF268 cells after 48 hrs by SRB assay; assay type: functional; conditions: SF-268, 48 h; how it was run: as §1
SF-295 = test: Growth inhibition of human SF295 cells after 48 hrs by SRB assay; assay type: functional; conditions: SF-295, 48 h; how it was run: as §1
SF-539 = test: Growth inhibition of human SF539 cells after 48 hrs by SRB assay; assay type: functional; conditions: SF-539, 48 h; how it was run: as §1
SNB-19 = test: Growth inhibition of human SNB19 cells after 48 hrs by SRB assay; assay type: functional; conditions: SNB-19, 48 h; how it was run: as §2
U-251 = test: Growth inhibition of human U251 cells after 48 hrs by SRB assay; assay type: functional; conditions: U-251, 48 h; how it was run: as §2
LOX IMVI = test: Growth inhibition of human LOXIMVI cells after 48 hrs by SRB assay; assay type: functional; how it was run: as §1
Malme-3M = test: Growth inhibition of human MALME-3M cells after 48 hrs by SRB assay; assay type: functional; how it was run: as §1
M14 = test: Growth inhibition of human M14 cells after 48 hrs by SRB assay; assay type: functional; conditions: M14, 48 h; how it was run: as §1
SK-MEL-2 = test: Growth inhibition of human SK-MEL-2 cells after 48 hrs by SRB assay; assay type: functional; conditions: SK-MEL-2, 48 h; how it was run: as §2
SK-MEL-28 = test: Growth inhibition of human SK-MEL-28 cells after 48 hrs by SRB assay; assay type: functional; conditions: SK-MEL-28, 48 h; how it was run: as §2
SK-MEL-5 = test: Growth inhibition of human SK-MEL-5 cells after 48 hrs by SRB assay; assay type: functional; conditions: SK-MEL-5, 48 h; how it was run: as §2
IGROV-1 = test: Growth inhibition of human IGROV1 cells after 48 hrs by SRB assay; assay type: functional; conditions: IGROV-1, 48 h; how it was run: as §1
OVCAR-3 = test: Growth inhibition of human OVCAR3 cells after 48 hrs by SRB assay; assay type: functional; conditions: OVCAR-3, 48 h; how it was run: as §1
OVCAR-4 = test: Growth inhibition of human OVCAR4 cells after 48 hrs by SRB assay; assay type: functional; conditions: OVCAR-4, 48 h; how it was run: as §1
OVCAR-5 = test: Growth inhibition of human OVCAR5 cells after 48 hrs by SRB assay; assay type: functional; conditions: OVCAR-5, 48 h; how it was run: as §1
OVCAR-8 = test: Growth inhibition of human OVCAR8 cells after 48 hrs by SRB assay; assay type: functional; conditions: OVCAR-8, 48 h; how it was run: as §1
SK-OV-3 = test: Growth inhibition of human SKOV3 cells after 48 hrs by SRB assay; assay type: functional; conditions: SK-OV-3, 48 h; how it was run: as §2
CAKI-1 = test: Growth inhibition of human Caki1 cells after 48 hrs by SRB assay; assay type: functional; conditions: CAKI-1, 48 h; how it was run: as §1
RXF 393 = test: Growth inhibition of human RXF393 cells after 48 hrs by SRB assay; assay type: functional; conditions: RXF 393, 48 h; how it was run: as §1
TK-10 = test: Growth inhibition of human TK10 cells after 48 hrs by SRB assay; assay type: functional; conditions: TK-10, 48 h; how it was run: as §2
PC-3 = test: Growth inhibition of human PC3 cells after 48 hrs by SRB assay; assay type: functional; conditions: PC-3, 48 h; how it was run: as §1
DU-145 = test: Growth inhibition of human DU145 cells after 48 hrs by SRB assay; assay type: functional; conditions: DU-145, 48 h; how it was run: as §1
MCF7 = test: Growth inhibition of human MCF7 cells after 48 hrs by SRB assay; assay type: functional; conditions: MCF7, 48 h; how it was run: as §1
MDA-MB-231 = test: Growth inhibition of human MDA-MB-231 cells after 48 hrs by SRB assay; assay type: functional; conditions: MDA-MB-231, 48 h; how it was run: as §1
[4] = Growth inhibition of human Hs 578T cells after 48 hrs by SRB assay; assay type: functional; how it was run: as §1
BT-549 = test: Growth inhibition of human BT549 cells after 48 hrs by SRB assay; assay type: functional; conditions: BT-549, 48 h; how it was run: as §1
T47D = test: Growth inhibition of human T47D cells after 48 hrs by SRB assay; assay type: functional; how it was run: as §2

`NC(=O)c1cc(I)ccc1NC(=O)/C=C/c1ccccc1` showed an inhibition of growth at 10 µM (K562 [1]) of 74.5%, an IC50 (K562 [2]) of 0.57 µM and a GI50 (CCRF-CEM) of 0.341 µM. The GI50 (K562 [3]) was 0.92 µM, the GI50 (MOLT-4) was 0.202 µM and the GI50 (RPMI-8226) was 0.347 µM. The GI50 (A549) was 2.65 µM, the GI50 (EKVX) was 0.734 µM and the GI50 (HOP-62) was 0.8 µM. For the same compound, the GI50 (HOP-92) was 21.2 µM, the GI50 (NCI-H226) was 1.09 µM and the GI50 (NCI-H23) was 0.84 µM. It also gave a GI50 (NCI-H460) of 0.453 µM, a GI50 (NCI-H522) of 0.303 µM and a GI50 (COLO 205) of 0.343 µM. The GI50 (HCT-15) was 0.586 µM, the GI50 (HT-29) was 0.367 µM and the GI50 (KM12) was 0.499 µM. For the same compound, the GI50 (SW-620) was 0.541 µM, the GI50 (SF-268) was 2.31 µM and the GI50 (SF-295) was 0.35 µM. It also gave a GI50 (SF-539) of 0.445 µM, a GI50 (SNB-19) of 0.586 µM and a GI50 (U-251) of 0.501 µM. The GI50 (LOX IMVI) was 3.75 µM, the GI50 (Malme-3M) was 1.6 µM and the GI50 (M14) was 0.429 µM. For the same compound, the GI50 (SK-MEL-2) was 1.4 µM, the GI50 (SK-MEL-28) was 2.51 µM and the GI50 (SK-MEL-5) was 0.383 µM. The GI50 (IGROV-1) was 0.917 µM, the GI50 (OVCAR-3) was 0.353 µM and the GI50 (OVCAR-4) was 1.84 µM. It also gave a GI50 (OVCAR-5) of 3.52 µM, a GI50 (OVCAR-8) of 1.06 µM and a GI50 (SK-OV-3) of 0.744 µM. It also gave a GI50 (CAKI-1) of 0.648 µM, a GI50 (RXF 393) of 3.02 µM and a GI50 (TK-10) of 3.15 µM. The GI50 (PC-3) was 0.628 µM, the GI50 (DU-145) was 0.477 µM and the GI50 (MCF7) was 0.45 µM. For the same compound, the GI50 (MDA-MB-231) was 0.596 µM, the GI50 [4] was 0.375 µM and the GI50 (BT-549) was 9.47 µM. For the same compound, the GI50 (T47D) was 0.857 µM.
Compound `NC(=O)c1cc(Cl)ccc1NC(=O)/C=C/c1ccccc1` has an inhibition of growth at 10 µM (K562 [1]) of 64%, an IC50 (K562 [2]) of 2.5 µM and a GI50 (CCRF-CEM) of 2.96 µM. The GI50 (K562 [3]) was 0.845 µM, the GI50 (MOLT-4) was 3.95 µM and the GI50 (RPMI-8226) was 2.79 µM. The GI50 (A549) was 3.77 µM, the GI50 (EKVX) was 2.83 µM and the GI50 (HOP-62) was 3.15 µM. The GI50 (HOP-92) was 2.87 µM, the GI50 (NCI-H226) was 3 µM and the GI50 (NCI-H23) was 3.37 µM. The GI50 (NCI-H460) was 1.76 µM, the GI50 (NCI-H522) was 2.08 µM and the GI50 (COLO 205) was 1.68 µM. For the same compound, the GI50 (HCT-15) was 2.13 µM, the GI50 (HT-29) was 1.94 µM and the GI50 (KM12) was 1.69 µM. It also gave a GI50 (SW-620) of 1.99 µM, a GI50 (SF-268) of 2.9 µM and a GI50 (SF-295) of 1.4 µM. The GI50 (SF-539) was 2.05 µM, the GI50 (SNB-19) was 3.18 µM and the GI50 (U-251) was 2.14 µM. The GI50 (LOX IMVI) was 4.33 µM, the GI50 (Malme-3M) was 2.68 µM and the GI50 (M14) was 1.71 µM. For the same compound, the GI50 (SK-MEL-2) was 2.75 µM, the GI50 (SK-MEL-28) was 2.88 µM and the GI50 (SK-MEL-5) was 0.373 µM. The GI50 (IGROV-1) was 3.29 µM, the GI50 (OVCAR-3) was 1.3 µM and the GI50 (OVCAR-4) was 2.77 µM. For the same compound, the GI50 (OVCAR-5) was 2.74 µM, the GI50 (OVCAR-8) was 3.89 µM and the GI50 (SK-OV-3) was 2.3 µM. It also gave a GI50 (CAKI-1) of 0.263 µM, a GI50 (RXF 393) of 1.71 µM and a GI50 (TK-10) of 5.51 µM. It also gave a GI50 (PC-3) of 3.15 µM, a GI50 (DU-145) of 2.16 µM and a GI50 (MCF7) of 1.74 µM. For the same compound, the GI50 (MDA-MB-231) was 2.48 µM, the GI50 [4] was 2.04 µM and the GI50 (BT-549) was 3.19 µM. It also gave a GI50 (T47D) of 3.36 µM.
